Experimental data gathered from unrelated publications.
Protocols differ between the studies behind these lines.

With `NCc1ccc(-c2nn(Cc3ccccc3)c3ccccc23)o1` the Tmax was 30 min (male CD-1 mouse; plasma; oral; 10 mg/kg).
`COc1cc(C2C3=C(COC3=O)N(CCO)c3cc4c(cc32)CCC4)cc(OC)c1OC` (centres unmarked) has a Tmax of 60 min (female C57BL/6 mouse; plasma; intraperitoneal; 50 mg/kg).
The Tmax of `Cc1ccc(CCC(=O)Nc2nnc(S(N)(=O)=O)s2)cc1` is reported as 10 min (male BALB/c mouse; plasma; oral; 20 mg/kg).
`Cc1ccc2c(c1)C(=O)[C@]1(O)CCN(c3ccc4nc(C)ccc4c3)C1=N2.Cl` gave a Tmax of at most 10 min (mouse; brain; subcutaneous; 5 mg/kg).
`COC1=CC(c2ccc[nH]2)=N/C1=C\c1[nH]c(Cc2ccc(OC(F)(F)F)cc2)cc1Cc1ccc(OC(F)(F)F)cc1` has a Tmax of 240 min (male CD-1 mouse; liver; oral; 40 mg/kg; single dose).
`OCc1ccc(-c2nn(Cc3ccccc3)c3ccccc23)o1` has a Tmax of 15 min (male CD-1 mouse; plasma; intraperitoneal; 30 mg/kg).
`COC1=CC(c2ccc[nH]2)=N/C1=C\c1cc(Cc2ccc(OC(F)(F)F)cc2)c(C)[nH]1.Cl` gave a Tmax of 1440 min (male CD-1 mouse; plasma; oral; 40 mg/kg; single dose).
`NCc1ccc(-c2nn(Cc3ccncc3)c3ccccc23)o1` gave a Tmax of 19.8 min (male CD-1 mouse; plasma; intraperitoneal; 30 mg/kg).
With `Cc1ccc(OCC(=O)N[C@@H](Cc2c[nH]c3ccccc23)C(=O)OC(C)C)cc1` the Tmax was 48 min (male Sprague-Dawley mouse; plasma; intravenous; 10 mg/kg).
`Cc1[nH]c(C)c(S(=O)(=O)Nc2ccc(C(F)(F)F)c(Cl)c2)c1C(=O)N1CCC(F)(F)C1` has a Tmax of 60 min (male CD-1 mouse; brain; intraperitoneal; 40 mg/kg).
With `COCC(=O)N1CCc2[nH]c3c(Cl)c(Cl)ccc3c2[C@@H]1C` the Tmax was 5 min (C57BL/6 mouse; blood; intravenous; 1 mg/kg).
The Tmax of `CCn1c(=O)c(-c2cc(NC(=O)Nc3ccccc3)c(F)cc2Br)cc2cnc(NC)cc21` is reported as 60 min (male mouse; plasma; oral; 15 mg/kg; single dose).
`Cc1nc2ccc(OCc3ccc(C(F)(F)F)cc3)cc2[nH]1` has a Tmax of 15 min (male BALB/c mouse; plasma; oral; 10 mg/kg).
For `CN(C)C(=O)c1cc2cnc(Nc3ccc(-c4ccc5c(=O)cc(N6CCOCC6)oc5c4)cc3)nc2n1C1CCCC1`, the Tmax was 24 min (BALB/c mouse; plasma; oral; 20 mg/kg).
